The IC50 is the concentration that inhibits the measured activity by half. The low end stands for greater potency in that assay, the high end for weaker potency in that assay. The CC50 is the concentration at which the toxic effect on the cells reaches its halfway point. Low readings indicate harm at low concentration, high ones better tolerance by the cells.

For 5 compounds, IC50, CC50 and Selectivity index results are on record in ChEMBL document CHEMBL1139509, “Design, synthesis, and antipicornavirus activity of 1-[5-(4-arylphenoxy)alkyl]-3-pyridin-4-ylimidazolidin-2-one derivatives” (J Med Chem, 2005).

In one data set the test system is rhinovirus A2. Kind of data set: Inhibitory concentration against Human rhinovirus 2. It is filed as functional, organism-based, human rhinovirus type 2. The note with it: Rhinovirus A. A digest of the protocol:
(§1)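 CPE-inhibition (neutralization) assay on RD cells seeded at 3 × 10⁵ cells/mL in DMEM/10% FBS and grown 24-30 h to about 90% confluency. Virus (100 TCID50) was mixed with graded compound concentrations and adsorbed 1 h at 37 °C. Cells were overlaid with DMEM, 5% FBS and 2% DMSO, incubated 64 h at 37 °C, then glutaraldehyde-fixed and crystal violet-stained, with A570 read-out. IC50 is 50% CPE reduction versus virus control. Triplicate, at least twice.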

In data set [1] the test system is Enterovirus. Kind of data set: In vitro inhibitory concentration against human enterovirus EV71-2231 strain. Type of data set: functional, organism-based, Enterovirus A71. The gist of the method:
as §1

Data set [2] relates to Coxsackievirus. Put plainly: Inhibitory concentration against Coxsackievirus A16. It is filed as functional, organism-based, Viruses. The gist of the method: as §1
A short description of data set [3]: Cytotoxicity against human rhabdomyosarcoma cells. Type of data set: cell-based. The gist of the method: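 RD (rhabdomyosarcoma) cells were exposed to test compounds at various concentrations for 96 h at 37 °C. Viable cells were counted by trypan blue staining. CC50 is the concentration that reduces viability to 50% of the untreated control culture. Triplicate, run at least twice.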

Data set [4] relates to Enterovirus. Kind of data set: In vitro inhibitory concentration against human enterovirus EV71-4643 strain. Type of data set: functional, organism-based, Enterovirus A71. A digest of the protocol:
as §1

In data set [5] the test system is Coxsackievirus. Put plainly: Inhibitory concentration against Coxsackievirus B2. It is filed as functional, organism-based, Viruses. A digest of the protocol:
as §1

The subject of data set [6] is Coxsackievirus. Kind of data set: Inhibitory concentration against Coxsackievirus A9. Type of data set: functional, organism-based, Viruses. A digest of the protocol:
as §1

Data set [7] concerns Coxsackievirus. Put plainly: Inhibitory concentration against Coxsackievirus B3. Type of data set: functional, organism-based, Viruses. The gist of the method:
as §1

Data set [8] deals with Enterovirus. Kind of data set: Inhibitory concentration against human enterovirus EV71 (1743) genotype B. Type of data set: functional, organism-based, Viruses. The gist of the method:
as §1

Data set [9] deals with Coxsackievirus. Kind of data set: Inhibitory concentration against Coxsackievirus A24. It is filed as functional, organism-based, Viruses. A digest of the protocol:
as §1

The subject of data set [10] is Coxsackievirus. Kind of data set: Inhibitory concentration against Coxsackievirus A10. It is filed as functional, organism-based, Viruses. The gist of the method:
as §1

Data set [11] concerns Enterovirus. Kind of data set: Ratio of CC50 to that of IC50 against human enterovirus EV71-4643 strain. It is filed as functional, Enterovirus A71.
Data set [12] has as its system Coxsackievirus. Put plainly: Inhibitory concentration against Coxsackievirus B5. Type of data set: functional, organism-based, Viruses. A digest of the protocol: as §1
The nature of data set [13]: Inhibitory concentration against Echovirus 9. Type of data set: functional, Viruses. The gist of the method: as §1
Data set [14] concerns Enterovirus. Kind of data set: Ratio of CC50 to that of IC50 against human enterovirus EV71-2231 strain. Type of data set: functional, Enterovirus A71.
In data set [15] the test system is Coxsackievirus. Kind of data set: Inhibitory concentration against Coxsackievirus B1. It is filed as functional, organism-based, Viruses. The gist of the method:
as §1

For data set [16], the system named is Enterovirus. Put plainly: Inhibitory concentration against human enterovirus EV71 (2231) genotype C. It is filed as functional, organism-based, Viruses. A digest of the protocol:
as §1

A short description of data set [17]: Inhibitory concentration against Human rhinovirus 14. It is filed as functional, human rhinovirus type 14. The gist of the method:
as §1

The nature of data set [18]: Inhibitory concentration against Echovirus 29. Type of data set: functional, Viruses. A digest of the protocol:
as §1

Data set [19] relates to Enterovirus. Kind of data set: Inhibitory concentration against human enterovirus EV68. Type of data set: functional, organism-based, Viruses.
In data set [20] the test system is Coxsackievirus. Put plainly: Inhibitory concentration against Coxsackievirus B4. Type of data set: functional, organism-based, Viruses. The gist of the method:
as §1

Data set [21] relates to Enterovirus. Kind of data set: Inhibitory concentration against human enterovirus EV71 (BrCr) genotype A. Type of data set: functional, organism-based, Viruses. A digest of the protocol: as §1
Data set [22] has as its system Coxsackievirus. Put plainly: Inhibitory concentration against Coxsackievirus B6. Type of data set: functional, organism-based, Viruses. A digest of the protocol:
as §1

Data set [23] relates to Enterovirus. Put plainly: Inhibitory concentration against human enterovirus EV71 (4643) genotype C. Type of data set: functional, organism-based, Viruses. The gist of the method: as §1
In data set [24] the test system is Enterovirus. Kind of data set: Inhibitory concentration against human enterovirus EV71 (2086) genotype C. Type of data set: functional, organism-based, Viruses. The gist of the method: as §1
The subject of the next data set is Human rhinovirus sp. Put plainly: In vitro inhibitory concentration against Rhinovirus 1B. Type of data set: functional, organism-based, Viruses.
The test system of data set [25] is Enterovirus. Put plainly: In vitro inhibitory concentration against human enterovirus EV71. Type of data set: functional, organism-based, Viruses. A digest of the protocol: as §1
The nature of data set [26]: In vitro inhibitory concentration against Echovirus 6. Type of data set: functional, Viruses.
Data set [27] is described as follows: In vitro inhibitory concentration against Coxsackievirus B4. It is filed as functional, Viruses. The gist of the method:
as §1

Data set [28] relates to Enterovirus. Put plainly: Inhibitory concentration against Human Enterovirus 71. Type of data set: functional, organism-based, Viruses. The gist of the method:
as §1

On to `CCn1nnc(-c2ccc(OCCC(C)CCN3CCN(c4ccncc4)C3=O)cc2)n1` (stereo not drawn), for which the half-inhibitory concentration (IC50) with rhinovirus A2 is 1450 nM; in the data set on Enterovirus [1], 14 nM; with Coxsackievirus [2] it was 130 nM; in the data set on Enterovirus [4], 0.9 nM; in the data set on Coxsackievirus [5] it was more than 25000 nM; in the data set with Coxsackievirus [6], more than 25000 nM. The IC50 was more than 25000 nM in the data set with Coxsackievirus [7]; 18 nM with Enterovirus [8]; 140 nM with Coxsackievirus [9]; 240 nM with Coxsackievirus [10]; 10400 nM with Coxsackievirus [12]; 280 nM in [13]. The IC50 in the data set with Coxsackievirus [15] was determined as 35 nM; in the data set with Enterovirus [16], 14 nM; in data set [17] it was 850 nM; in data set [18] it was 3230 nM; in the data set on Enterovirus [19], 2870 nM; in the data set on Coxsackievirus [20], 2740 nM. The IC50 was 15 nM in the data set with Enterovirus [21], more than 25000 nM in the data set with Coxsackievirus [22], 0.9 nM with Enterovirus [23] and 3 nM with Enterovirus [24]. The compound also displayed a CC50 in data set [3] of more than 12500 nM. Moreover, the Selectivity index in the data set with Enterovirus [11] is given as more than 13888; in the data set with Enterovirus [14] it was more than 892.

In the case of `c1ccc(C2COc3ccc(C4=NCCO4)cc3C2)cc1` (stereo not drawn), the concentration for half-maximal inhibition (IC50) in the data set with Human rhinovirus sp. amounted to 1010 nM; in the data set on Enterovirus [25], 4560 nM.

Regarding `CCc1nc(-c2ccc(OCCC(C)CCN3CCN(c4ccncc4)C3=O)cc2)no1` (stereo not drawn), the IC50 was 1580 nM in the data set on rhinovirus A2; 15 nM with Enterovirus [1]; 87 nM in the data set with Coxsackievirus [2]; 0.5 nM in the data set on Enterovirus [4]; 4790 nM in the data set with Coxsackievirus [5]; more than 25000 nM in the data set on Coxsackievirus [6]. Moreover, the half-maximal inhibitory concentration (IC50) in the data set with Coxsackievirus [7] is more than 25000 nM; in the data set on Enterovirus [8], 15 nM; in the data set with Coxsackievirus [9], 150 nM; in the data set with Coxsackievirus [10], 560 nM; in the data set with Coxsackievirus [12], 4500 nM; in data set [13] it was 500 nM. For the same compound, the IC50 in the data set with Coxsackievirus [15] worked out at 46 nM; in the data set with Enterovirus [16], 15 nM; in data set [17], 830 nM; in data set [18] it was 2630 nM; with Enterovirus [19] it was 5460 nM; in the data set on Coxsackievirus [20], 1270 nM. The IC50 in the data set on Enterovirus [21] was 10 nM; with Coxsackievirus [22], more than 25000 nM; with Enterovirus [23], 0.5 nM; in the data set on Enterovirus [24] it was 4 nM. Moreover, in [3], the 50% cytotoxic concentration (CC50) was more than 25000 nM. Also, the Selectivity index with Enterovirus [11] is given as more than 50000; in the data set with Enterovirus [14], more than 1666.

As to `N#Cc1ccc2c(c1)CCC(c1ccc(Cl)cc1)O2` (stereo not drawn), the IC50 in the data set on Enterovirus [25] was 450 nM; in data set [26], 480 nM; in data set [27] it was 320 nM.

Regarding `O=C1N(CCCCCOc2ccc(-c3ccc(Cl)cc3)cc2)CCN1c1ccncc1`, the IC50 in the data set on Enterovirus [28] is 38 nM; with rhinovirus A2 it was more than 12500 nM; in the data set with Enterovirus [1], 76 nM; with Coxsackievirus [2] it was more than 12500 nM; in the data set with Enterovirus [4], 38 nM; in the data set on Coxsackievirus [5], more than 12500 nM. In addition, the IC50 in the data set with Coxsackievirus [6] was 71 nM; in the data set with Coxsackievirus [7] it was more than 12500 nM; in the data set with Enterovirus [8], 92 nM; in the data set on Coxsackievirus [9], 1300 nM; in the data set with Coxsackievirus [10] it was more than 12500 nM; in the data set on Coxsackievirus [12], 1140 nM. Also, the IC50 in [13] is 1310 nM; in the data set on Coxsackievirus [15], more than 12500 nM; in the data set with Enterovirus [16] it was 76 nM; in data set [17], more than 12500 nM; in data set [18] it was 390 nM; with Enterovirus [19], more than 12500 nM. In addition, the half-maximal inhibitory concentration (IC50) in the data set with Enterovirus [21] is 130 nM; with Coxsackievirus [22], more than 12500 nM; in the data set with Enterovirus [23], 38 nM; with Enterovirus [24], 43 nM. The same compound had a CC50 in [3] of 6250 nM.
